Test results published in ChEMBL document CHEMBL3580644, “Synthesis of piperlongumine analogues and discovery of nuclear factor erythroid 2-related factor 2 (Nrf2) activators as potential neuroprotective agents” (J Med Chem, 2015).
Activity calls are given as the source filed them. The calls are words filed in the database; no cut-off is given here.

Assays:
[1] = Cytotoxicity against human L02 cells assessed as reduction in cell viability at 20 uM to 100 uM incubated for 24 hrs by MTT assay; format: cell-based; conditions: l02, 24 h
[2] = Cytotoxicity against rat PC12 cells assessed as reduction in cell viability at 20 uM incubated for 24 hrs by MTT assay; format: cell-based; conditions: pc-12, 24 h
PC-12 [3] = assay: Cytoprotection activity against H2O2-induced cytotoxicity in rat PC12 cells assessed as cell viability at 20 uM pre-incubated for 24 hrs before H2O2 exposure for 12 hrs by MTT assay; format: functional, cell-based
[4] = Cytoprotection activity against 6-OHDA-induced cytotoxicity in rat PC12 cells assessed as cell viability at 10 and 20 uM pre-incubated for 24 hrs before 6-OHDA exposure for 12 hrs by MTT assay; format: functional, PC-12
PC-12 [5] = assay: Cytoprotection activity against H2O2-induced cytotoxicity in rat PC12 cells assessed as cell viability at 10 and 20 uM pre-incubated for 24 hrs before H2O2 exposure for 12 hrs by LDH release assay; format: functional, cell-based
PC-12 [6] = assay: Cytoprotection activity against 6-OHDA-induced cytotoxicity in rat PC12 cells assessed as cell viability at 10 and 20 uM pre-incubated for 24 hrs before 6-OHDA exposure for 12 hrs by LDH release assay; format: functional, cell-based
PC-12 [7] = assay: Cytoprotection activity against H2O2-induced apoptosis in rat PC12 cells assessed as reduction in apoptotic nuclei levels at 10 and 20 uM pre-incubated for 24 hrs before H2O2 exposure for 5 hrs by Hoechst 33342 staining based fluorescent microscopy; format: functional, cell-based
Outline: (§1)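 PC12 cells seeded 2×10^5/well, grown 1 day, pretreated with compound 24 h, then medium replaced with fresh medium containing 200 μM 6-OHDA or 500 μM H2O2 for 5 h; Hoechst 33342 added at 5 μg/mL final; condensed, brightly fluorescent nuclei counted as apoptotic under fluorescence microscopy.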

PC-12 [8] = assay: Cytoprotection activity against 6-OHDA-induced apoptosis in rat PC12 cells assessed as reduction in apoptotic nuclei levels at 10 and 20 uM pre-incubated for 24 hrs before 6-OHDA exposure for 5 hrs by Hoechst 33342 staining based fluorescent microscopy; format: functional, cell-based; outline: as §1
PC-12 [9] = assay: Cytoprotection activity against 6-OHDA-induced apoptosis in rat PC12 cells assessed as reduction in caspase-3 activation at 10 and 20 uM pre-incubated for 24 hrs before 6-OHDA exposure for 24 hrs by colorimetric assay; format: functional, cell-based
Outline: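 Lysed in RIPA buffer (pH 7.5), protein by Bradford; caspase-3 measured colorimetrically with Ac-DEVD-pNA substrate, expressed as % of control; mean ± SD, three independent experiments.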

PC-12 [10] = assay: Induction of antioxidant genes expression in rat PC12 cells assessed as increase in NQO1 mRNA level at 20 uM incubated for 6 hrs by qRT-PCR method; format: functional, cell-based
Outline: (§2)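 PC12 cells, 1×10^6 per 60-mm dish, 1 day, then 20 μM compound for 0, 3, 6 and 12 h; total RNA isolated, quantified by 260/280 absorbance; mRNA by real-time RT-PCR normalized to GAPDH; mean ± SD of three independent experiments versus 0 h.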

PC-12 [11] = assay: Induction of antioxidant genes expression in rat PC12 cells assessed as increase in GCLM mRNA level at 20 uM incubated for 6 hrs by qRT-PCR method; format: functional, cell-based; outline: as §2
PC-12 [12] = assay: Induction of antioxidant genes expression in rat PC12 cells assessed as increase in TrxR1 mRNA level at 20 uM incubated for 12 hrs by qRT-PCR method; format: functional, cell-based; outline: as §2
PC-12 [13] = assay: Induction of antioxidant defense system in rat PC12 cells assessed as increase in NQO1 activity level incubated for 24 hrs by DCPIP dye reduction based spectrophotometry; format: functional, cell-based
Outline: (§3)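 NQO1: PC12 lysate in RIPA buffer, 5 μg protein into 20 mM Tris-HCl pH 7.4, 200 μM NADH, 40 μM DCPIP; A600 decrease read every 8 s for 2 min at room temperature ± 20 μM dicoumarol; dicoumarol-inhibitable rate used, expressed as % of DMSO control. Cells pretreated 24 h; stress lines then 500 μM H2O2 or 200 μM 6-OHDA 12 h.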

PC-12 [14] = assay: Cytoprotection activity against 6-OHDA-induced oxidative stress in rat PC12 cells assessed as NQO1 activity at pre-incubated for 24 hrs before 6-OHDA exposure for 12 hrs by DCPIP dye reduction based spectrophotometry; format: functional, cell-based; outline: as §3
[15] = molecular target: T1, Nuclear factor erythroid 2-related factor 2 (Rattus norvegicus) (UniProt O54968); assay: Induction of Nrf2-mediated antioxidant genes expression in rat PC12 cells assessed as increase in Trx1 protein expression at 10 and 20 uM incubated for 20 hrs by Western blotting method; format: cell-based; conditions: PC-12
T1 sequence (whole entry): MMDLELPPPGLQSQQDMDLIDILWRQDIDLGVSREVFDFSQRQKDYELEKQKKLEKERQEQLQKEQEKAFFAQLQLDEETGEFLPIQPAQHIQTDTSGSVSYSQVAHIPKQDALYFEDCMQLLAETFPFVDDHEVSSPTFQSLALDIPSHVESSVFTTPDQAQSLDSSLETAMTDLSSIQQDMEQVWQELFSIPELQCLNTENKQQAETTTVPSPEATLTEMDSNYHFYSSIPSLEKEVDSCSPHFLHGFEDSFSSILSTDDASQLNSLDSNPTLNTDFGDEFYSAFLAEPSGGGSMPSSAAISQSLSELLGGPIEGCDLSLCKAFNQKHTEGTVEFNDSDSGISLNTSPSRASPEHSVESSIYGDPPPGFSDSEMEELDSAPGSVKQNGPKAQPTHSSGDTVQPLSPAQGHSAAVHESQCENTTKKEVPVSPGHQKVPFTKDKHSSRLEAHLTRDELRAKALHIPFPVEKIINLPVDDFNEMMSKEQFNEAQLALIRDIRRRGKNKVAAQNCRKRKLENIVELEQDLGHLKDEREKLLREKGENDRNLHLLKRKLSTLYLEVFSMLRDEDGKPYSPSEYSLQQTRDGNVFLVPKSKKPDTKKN

[16] = molecular target: T1, Nuclear factor erythroid 2-related factor 2 (Rattus norvegicus); assay: Induction of Nrf2-mediated antioxidant genes expression in rat PC12 cells assessed as increase in TrxR1 protein expression at 10 and 20 uM incubated for 20 hrs by Western blotting method; format: cell-based; conditions: PC-12
PC-12 [17] = assay: Induction of total Nrf2 protein expression in rat PC12 cells at 20 uM incubated for 2 to 8 hrs by Western blotting method; format: functional, cell-based
Outline: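 Seeded at 1×10^6 cells per 60-mm dish for 24 h, PC12 cells were treated with 20 μM compound for 0, 2, 4 and 8 h. Whole-cell, cytosolic and nuclear protein extracts were then prepared and Nrf2 probed by Western blot.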

PC-12 [18] = assay: Cytoprotection activity against H2O2-induced cytotoxicity in rat PC12 cells assessed as cell viability at 10 and 20 uM pre-incubated for 24 hrs before H2O2 exposure for 12 hrs in presence of non-trageting shRNA by MTT assay; format: functional, cell-based
PC-12 [19] = assay: Cytoprotection activity against 6-OHDA-induced cytotoxicity in rat PC12 cells assessed as cell viability at 10 and 20 uM pre-incubated for 24 hrs before 6-OHDA exposure for 12 hrs in presence of non-trageting shRNA by MTT assay; format: functional, cell-based
PC-12 [20] = assay: Cytoprotection activity against 6-OHDA-induced cytotoxicity in rat PC12 cells assessed as cell viability at 10 and 20 uM pre-incubated for 24 hrs before 6-OHDA exposure for 12 hrs in presence of shNrf2 by MTT assay; format: functional, cell-based

SMILES	Activity [1]	Activity [2]	Activity (PC-12 [3])	Activity [4] [%]	Activity (PC-12 [5])	Activity (PC-12 [6])	Activity (PC-12 [7])	Activity (PC-12 [8])	Activity (PC-12 [9])	Activity (PC-12 [10])	Activity (PC-12 [11])	Activity (PC-12 [12])	Activity (PC-12 [13])	Activity (PC-12 [14])	Activity [15]	Activity [16]	Activity (PC-12 [17])	Activity (PC-12 [18])	Activity (PC-12 [19])	Activity (PC-12 [20])
COc1ccc(/C=C/C(=O)N2CCCC2=O)cc1	Non-toxic	Non-toxic	Active	75	Active	Active	Active	Active	Dose-dependent effect	Active	Active	Active	Active	Active	Active	Active	Active	Active	Active	inactive
COc1cc(/C=C/C(=O)N2CCCCC2=O)cc(OC)c1OC	Non-toxic	Non-toxic	Active	75	Active	Active	Active	Active	Dose-dependent effect	Active	Active	Active	Active	Active	Active	Active	Active	Active	Active	inactive
